Experimental data: ChEMBL document CHEMBL1124094, “Synthesis and pharmacological activity of angiotensin converting enzyme inhibitors: N-(mercaptoacyl)-4-substituted-(S)-prolines” (J Med Chem, 1988)
Calls of active or inactive are those of the source. The calls are words filed in the database; no cut-off is given here.

Experiments:
[1] = target: T1, Angiotensin-converting enzyme (Rattus norvegicus) (UniProt P47820); assay: In vivo inhibition of Angiotensin I converting enzyme at 100ug/Kg in anaesthetized rats;o denotes 'Inactive'; format: organism-based
T1 sequence (whole entry): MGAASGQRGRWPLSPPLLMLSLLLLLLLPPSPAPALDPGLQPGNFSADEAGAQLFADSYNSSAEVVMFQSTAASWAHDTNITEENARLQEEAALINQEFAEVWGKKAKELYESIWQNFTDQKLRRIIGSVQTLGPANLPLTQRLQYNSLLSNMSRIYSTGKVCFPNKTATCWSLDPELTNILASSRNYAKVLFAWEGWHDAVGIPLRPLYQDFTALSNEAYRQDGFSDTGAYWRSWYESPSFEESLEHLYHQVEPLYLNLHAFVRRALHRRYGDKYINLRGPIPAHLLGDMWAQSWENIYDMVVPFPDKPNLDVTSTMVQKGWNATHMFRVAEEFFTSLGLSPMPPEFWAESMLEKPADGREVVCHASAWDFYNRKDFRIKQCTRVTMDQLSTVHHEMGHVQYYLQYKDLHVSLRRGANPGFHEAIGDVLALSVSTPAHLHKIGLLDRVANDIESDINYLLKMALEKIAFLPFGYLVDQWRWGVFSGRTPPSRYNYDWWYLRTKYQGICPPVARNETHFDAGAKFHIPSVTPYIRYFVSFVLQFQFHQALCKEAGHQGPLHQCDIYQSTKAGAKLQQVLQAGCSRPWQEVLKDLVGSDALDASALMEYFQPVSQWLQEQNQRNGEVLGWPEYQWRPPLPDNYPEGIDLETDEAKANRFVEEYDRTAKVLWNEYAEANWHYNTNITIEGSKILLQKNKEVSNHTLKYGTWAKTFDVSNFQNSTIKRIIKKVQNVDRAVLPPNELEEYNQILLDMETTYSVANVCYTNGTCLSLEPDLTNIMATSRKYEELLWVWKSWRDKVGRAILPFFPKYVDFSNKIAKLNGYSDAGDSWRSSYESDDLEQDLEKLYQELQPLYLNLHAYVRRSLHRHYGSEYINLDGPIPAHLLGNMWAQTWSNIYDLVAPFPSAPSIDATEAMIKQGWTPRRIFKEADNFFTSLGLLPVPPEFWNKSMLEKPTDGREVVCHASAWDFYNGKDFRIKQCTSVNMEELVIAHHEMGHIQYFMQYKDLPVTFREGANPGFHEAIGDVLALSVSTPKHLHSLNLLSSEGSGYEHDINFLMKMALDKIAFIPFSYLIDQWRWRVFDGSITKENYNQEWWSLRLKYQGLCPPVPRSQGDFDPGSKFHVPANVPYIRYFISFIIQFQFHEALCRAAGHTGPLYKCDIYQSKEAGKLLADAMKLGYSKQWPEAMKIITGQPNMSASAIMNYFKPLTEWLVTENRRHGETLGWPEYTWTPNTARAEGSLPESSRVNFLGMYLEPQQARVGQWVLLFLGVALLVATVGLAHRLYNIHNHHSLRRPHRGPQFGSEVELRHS
In short: (§1)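 Sprague–Dawley rats under inactin (100 mg/kg) or dial urethane; carotid and jugular cannulas, arterial blood pressure recorded. Angiotensin I response as percent of control; ID50 by linear regression.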

[2] = target: T1, Angiotensin-converting enzyme (Rattus norvegicus); assay: Compound was tested for bradykinin potentiation at 0.1 ug/kg dose; format: functional
[3] = target: T1, Angiotensin-converting enzyme (Rattus norvegicus); assay: (§2) In vivo inhibition of Angiotensin I converting enzyme in anaesthetized rats; format: organism-based; in short: as §1
[4] = target: T2, Angiotensin-converting enzyme (Oryctolagus cuniculus) (UniProt P12822); assay: In vitro inhibition of Angiotensin I converting enzyme relative to captopril(=1)
T2 sequence (whole entry): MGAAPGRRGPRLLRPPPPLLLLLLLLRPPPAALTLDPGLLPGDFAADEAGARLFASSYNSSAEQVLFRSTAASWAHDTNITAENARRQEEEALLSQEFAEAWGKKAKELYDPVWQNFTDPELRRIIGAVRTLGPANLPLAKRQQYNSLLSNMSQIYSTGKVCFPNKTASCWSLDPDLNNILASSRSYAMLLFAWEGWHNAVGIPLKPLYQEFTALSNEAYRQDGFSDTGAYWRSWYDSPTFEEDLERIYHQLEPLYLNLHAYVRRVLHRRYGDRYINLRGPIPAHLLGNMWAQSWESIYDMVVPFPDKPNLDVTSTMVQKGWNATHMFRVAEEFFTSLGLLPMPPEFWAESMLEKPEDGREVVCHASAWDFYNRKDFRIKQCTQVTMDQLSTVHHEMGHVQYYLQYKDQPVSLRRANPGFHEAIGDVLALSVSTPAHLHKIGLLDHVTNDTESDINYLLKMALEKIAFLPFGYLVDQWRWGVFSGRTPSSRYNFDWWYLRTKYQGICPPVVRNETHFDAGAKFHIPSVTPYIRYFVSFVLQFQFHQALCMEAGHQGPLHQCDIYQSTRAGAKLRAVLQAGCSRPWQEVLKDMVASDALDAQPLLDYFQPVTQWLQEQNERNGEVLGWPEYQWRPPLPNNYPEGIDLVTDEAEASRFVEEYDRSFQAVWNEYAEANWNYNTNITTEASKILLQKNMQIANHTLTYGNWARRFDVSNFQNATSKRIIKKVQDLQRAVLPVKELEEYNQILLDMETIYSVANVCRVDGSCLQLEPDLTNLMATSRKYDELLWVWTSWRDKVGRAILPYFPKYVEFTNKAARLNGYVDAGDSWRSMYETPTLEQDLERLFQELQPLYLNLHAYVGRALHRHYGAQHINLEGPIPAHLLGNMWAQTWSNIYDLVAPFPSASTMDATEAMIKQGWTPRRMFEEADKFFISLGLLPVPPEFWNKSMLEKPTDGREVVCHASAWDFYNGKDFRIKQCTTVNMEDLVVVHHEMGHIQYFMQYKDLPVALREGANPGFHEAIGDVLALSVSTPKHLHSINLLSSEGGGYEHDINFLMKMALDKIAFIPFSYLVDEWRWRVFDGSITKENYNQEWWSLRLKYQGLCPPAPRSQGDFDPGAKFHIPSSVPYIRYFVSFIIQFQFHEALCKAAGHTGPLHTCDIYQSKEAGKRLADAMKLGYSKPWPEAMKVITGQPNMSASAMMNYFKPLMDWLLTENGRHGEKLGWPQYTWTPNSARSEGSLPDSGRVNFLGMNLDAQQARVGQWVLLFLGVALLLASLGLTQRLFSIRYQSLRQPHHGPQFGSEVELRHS
In short: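 Crude ACE from rabbit lung acetone powder extracted in 50 mM potassium phosphate pH 8.3, spun 40000g. Final assay: 100 mM phosphate pH 8.3, 300 mM NaCl, 5 mM hippuryl-His-Leu; enzyme added last, 30 min at 37 °C, stopped with HCl. Hippuric acid extracted into EtOAc, dried, redissolved in water, read by absorbance.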

[5] = target: T1, Angiotensin-converting enzyme (Rattus norvegicus); assay: as §2; format: organism-based; remark: listed apart in the source
Rattus norvegicus [6] = species on record: Rattus norvegicus; assay: Compound was tested peroral on the spontaneous hypertensive rat; format: functional
In short: (§3)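 Spontaneously hypertensive rats; drug in 0.4% methylcellulose, or water, saline or 5% ethanol. Aortic catheter via caudal artery under ether, rats conscious in restrainers; pressure averaged over 30 min, heart rate from pulse trace. Dosed after about 90 min, usually followed for 4 h.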

Rattus norvegicus [7] = assay: Compound was tested orally on the spontaneous hypertensive rat and blood pressure noted at half-hour interval; format: functional; in short: as §3
[8] = target: T1, Angiotensin-converting enzyme (Rattus norvegicus); assay: In vivo inhibition of Angiotensin I converting enzyme at 100 ug/kg in anaesthetized rats; format: organism-based; in short: as §1
[9] = target: T1, Angiotensin-converting enzyme (Rattus norvegicus); assay: In vivo inhibition of Angiotensin I converting enzyme at […] in anaesthetized rats;z denotes 'Inactive'; format: organism-based; in short: as §1
[10] = target: T1, Angiotensin-converting enzyme (Rattus norvegicus); assay: In vivo inhibition of Angiotensin I converting enzyme at 100ug/Kg in anaesthetized rats;z denotes 'Inactive'; format: organism-based; in short: as §1
Rattus norvegicus [11] = assay: Compound was tested for bradykinin potentiation at 0.1 ug/kg dose.; format: functional
[12] = target: T1, Angiotensin-converting enzyme (Rattus norvegicus); assay: In vivo inhibition of Angiotensin I converting enzyme at […] in anaesthetized rats.;z denotes 'Inactive'; format: organism-based; in short: as §1

CC(CS)C(=O)N1C[C@@H](C#N)C[C@H]1C(=O)O (stereo not given in full)
ID50 [1]: inactive
Delta blood pressure [2]: 47 mmHg

CO[C@H]1C[C@@H](C(=O)O)N(C(=O)C(C)CS)C1 (stereo not given in full)
ID50 [3]: 0.073 mg/kg
relative potency [4]: 0.53
Delta blood pressure [2]: 60 mmHg

COC1=C[C@@H](C(=O)O)N(C(=O)C(C)CS)C1 (stereo not given in full)
ID50 [1]: inactive
Delta blood pressure [2]: 52 mmHg

CC(CS)C(=O)N1C[C@@H](O)C[C@H]1C(=O)O (stereo not given in full)
ID50 [3]: 0.367 mg/kg
Delta blood pressure [2]: 40 mmHg

CS[C@H]1C[C@@H](C(=O)O)N(C(=O)C(C)CS)C1 (stereo not given in full)
ID50 [3]: 0.398 mg/kg

CC(CS)C(=O)N1CC2(C[C@H]1C(=O)O)SCCS2 (stereo not given in full)
ID50 [5]: 0.026 mg/kg
relative potency [4]: 1.26
SHR delta blood pressure (Rattus norvegicus [6]): 35 dec
Delta blood pressure [2]: 34 mmHg
SHR delta blood pressure (Rattus norvegicus [7]): 22 dec

CC(CS)C(=O)N1C[C@H](Oc2ccc(Cl)cc2)C[C@H]1C(=O)O (stereo not given in full)
ID50 [1]: inactive
Delta blood pressure [2]: 23 mmHg

CC(CS)C(=O)N1C[C@H](O)C[C@H]1C(=O)O (stereo not given in full)
ID50 [3]: 0.253 mg/kg
Delta blood pressure [2]: 48 mmHg

CC(CS)C(=O)N1C[C@@H](F)C[C@H]1C(=O)O (stereo not given in full)
ID50 [8]: 0.581 mg/kg

CC(CS)C(=O)N1C[C@H](OCc2ccccc2)C[C@H]1C(=O)O (stereo not given in full)
ID50 [3]: 0.508 mg/kg
Delta blood pressure [2]: 47 mmHg

CC(CS)C(=O)N1C[C@H](F)C[C@H]1C(=O)O (stereo not given in full)
ID50 [1]: inactive
Delta blood pressure [2]: 53 mmHg

CC(CS)C(=O)N1C[C@@H](SCc2ccccc2)C[C@H]1C(=O)O (stereo not given in full)
Delta blood pressure [2]: 5 mmHg
ID50 [9]: Inactive at 100 ug/kg

O=C(O)[C@@H]1CC2(CN1C(=O)CCS)SCCCS2
ID50 [5]: 0.01 mg/kg
relative potency [4]: 1
Delta blood pressure [2]: 19 mmHg

CO/N=C1\C[C@@H](C(=O)O)N(C(=O)C(C)CS)C1 (stereo not given in full)
relative potency [4]: 1

CC(CS)C(=O)N1C[C@@H](N=[N+]=[N-])C[C@H]1C(=O)O (stereo not given in full)
relative potency [4]: 0.54

CC(CS)C(=O)N1CC2(C[C@H]1C(=O)O)SCCCS2 (stereo not given in full)
ID50 [5]: 0.048 mg/kg
relative potency [4]: 1.07

CC(CS)C(=O)N1C[C@@H](SC2CCCCC2)C[C@H]1C(=O)O (stereo not given in full)
ID50 [10]: Inactive at 100 ug/kg
Delta blood pressure [2]: 6 mmHg

C[C@H](CS)C(=O)N1CC2(C[C@H]1C(=O)O)SCCS2
relative potency [4]: 4
Delta blood pressure (Rattus norvegicus [11]): 43 mmHg
SHR delta blood pressure (Rattus norvegicus [7]): 17 dec

CC(CS)C(=O)N1CC2(C[C@H]1C(=O)O)OCCO2 (stereo not given in full)
ID50 [5]: 0.065 mg/kg
relative potency [4]: 1
Delta blood pressure [2]: 43 mmHg

CCOCCO[C@@H]1C[C@@H](C(=O)O)N(C(=O)C(C)CS)C1 (stereo not given in full)
ID50 [3]: 0.372 mg/kg
Delta blood pressure [2]: 45 mmHg

CC(CS)C(=O)N1CC2(C[C@H]1C(=O)O)OCC(C)(C)CO2 (stereo not given in full)
ID50 [5]: 0.359 mg/kg
relative potency [4]: 1
Delta blood pressure [2]: 46 mmHg
Delta blood pressure (Rattus norvegicus [7]): 25 mmHg

CC(CS)C(=O)N1C[C@@H](OCc2ccccc2)C[C@H]1C(=O)O (stereo not given in full)
ID50 [12]: Inactive at 100 ug/kg
relative potency [4]: 0.56
Delta blood pressure [2]: 40 mmHg

CO[C@@H]1C[C@@H](C(=O)O)N(C(=O)C(C)CS)C1 (stereo not given in full)
ID50 [3]: 1.21 mg/kg
relative potency [4]: 0.5

CC(CS)C(=O)N1C[C@H](OCCOc2ccccc2)C[C@H]1C(=O)O (stereo not given in full)
ID50 [1]: inactive
Delta blood pressure [2]: 9 mmHg

O=C(O)[C@@H]1CC2(CN1C(=O)CCS)SCCS2
ID50 [5]: 0.078 mg/kg
relative potency [4]: 2.6
Delta blood pressure [2]: 38 mmHg

COC1(OC)C[C@@H](C(=O)O)N(C(=O)C(C)CS)C1 (stereo not given in full)
relative potency [4]: 0.9

CC(CS)C(=O)N1C[C@@H](Sc2ccccc2)C[C@H]1C(=O)O (stereo not given in full)
ID50 [3]: 0.544 mg/kg
Delta blood pressure [2]: 22 mmHg
